This is a sample that favours compounds with a hit; in the whole collection about 1.4% have one here.
HIF activator: HIF pathway transcriptional activators, primary screen, cell-based, U2OS HRE-luciferase, luminescence | U2OS HRE-luciferase reporter; normalized: DMSO 0%, desferrioxamine 100% | activation, % at 7.5 µM (by protocol) | 300,000 tested, 0.32% active | AID 1910, 2009;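 active = mean activation of at least 10% of the iron chelator positive control signal, with at least half of replicates also reaching 10%; inconclusive = mean and replicate majority disagree about reaching 10%; inactive = mean and most replicates under 10%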
T cell modulator: modulators of CD8 T cell-vesicle binding, primary screen, mouse 2C CD8+ T cells, flow cytometry; 2C CD8+ T cell-vesicle binding; stronger effect = lower value; response (vesicle binding), % at 7 µM; 330,000 tested, 0.068% active; AID 2052, 2009;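 active = response, share of CD8 T cells binding vesicles, and their 90th percentile fluorescence all below set limits, cut at about 80% in these data, passing the limit was not always enough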;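 note: values below 100% mean blocked vesicle binding to the CD8+ T cells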
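material = purified 2C TCR transgenic mouse naive CD8+ T cells | controls = Unloaded micro-vesicles (low), QL9 vesicles with 0.7% DMSO (high) | detection = cytometric PE anti-B7-1 and Alexa647 anti-CD8 signals after 1% paraformaldehyde fixation | incubation = binding step 1.5 h, 37 °C, antibody labelling 20 min, ice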
SUMO Mot1 rescue: yeast Mot1-301 growth rescue at high temperature, primary screen, SUMOylation pathway inhibitor project, S. cerevisiae, ATP luminescence, 38.5C. S. cerevisiae Mot1-301 growth rescue; percent above DMSO median, 100 means doubled. growth rescue, % at 18.8 µM. 320,000 tested, 1% active. AID 2716, 2010;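 active = every valid replicate shows activation above 250% relative to neutral control wells; inactive = the rest, any valid replicate at or below 250%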
JMJD2C inh: inhibitors of GASC-1 histone demethylase, primary screen, biochemical, fluorescence, DELFIA europium; GST-JMJD2C(1-420) H3K9me3 demethylation; inhibition, % at 2.35 µM; 330,000 tested, 0.069% active;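 active = more than half of a compound's replicate wells show inhibition beyond 50%, single wells judged on their own value; inconclusive = some, but no more than half, of replicates pass 50% inhibition; inactive = no replicate passes 50% inhibition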;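 note: signal counts dimethyl H3K9 product captured on neutravidin plate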
Target sequence (Q9H3R0 1-420 limits assumed): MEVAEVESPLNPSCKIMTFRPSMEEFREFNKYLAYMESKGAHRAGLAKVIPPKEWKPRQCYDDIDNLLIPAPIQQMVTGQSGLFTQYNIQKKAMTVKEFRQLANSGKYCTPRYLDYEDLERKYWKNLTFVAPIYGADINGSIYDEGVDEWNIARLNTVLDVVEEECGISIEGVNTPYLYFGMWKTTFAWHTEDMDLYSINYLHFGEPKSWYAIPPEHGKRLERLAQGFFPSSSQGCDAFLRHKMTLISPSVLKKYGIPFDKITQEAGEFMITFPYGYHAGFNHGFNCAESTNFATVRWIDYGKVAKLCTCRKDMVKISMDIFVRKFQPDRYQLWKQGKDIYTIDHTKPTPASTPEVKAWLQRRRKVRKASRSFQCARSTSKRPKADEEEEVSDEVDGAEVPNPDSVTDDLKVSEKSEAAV
Mot1 SUMO dose: growth restoration of Mot1-301 yeast on galactose, dose response, SUMO pathway inhibitor project, whole organism, S. cerevisiae, ATP luminescence, cherry-picked samples. shares compounds with SUMO Mot1 rescue. S. cerevisiae Mot1-301 galactose growth, 24 h; -100 = growth of slx-deleted rescue strain. growth activity, percent, % at 42 µM. 2,300 tested, under 10 active. AID 493004, 2010;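 active = Signal drops as the depositor expects, and the fitted half-maximal dose is no more than ten times the top valid tested dose; inconclusive = Poor fit, or a flat curve whose signal drops by 30% to 70%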;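 note: more negative values mean stronger growth rescue toward the control strain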
Of the large screens only hits and unclear results are named; the others gave an inactive call (follow-up assays come after a bar, where shown).

CCOC(=O)C1CCN(C(=O)/C=C/c2ccc3c(c2)OCO3)CC1	none
COc1ccc(CNC(=O)c2cc(=O)c3ccc(C)c(C)c3o2)cc1	none
CC1CCCC(C)N1CCCNC(=O)c1csc2c1CCCCC2 (centres undefined)	SUMO Mot1 rescue 459 | Mot1 SUMO dose inactive
Cc1cc(C(=O)NC(Cc2c[nH]c3ccccc23)C(=O)O)c(C)o1 (centres undefined)	none
Cc1ccc(NC(=O)NNC(=O)CN2C(=O)COc3ccccc32)cc1	none
O=C(COc1cnc2ccccc2n1)NCCC1=CCCCC1	SUMO Mot1 rescue active | Mot1 SUMO dose inactive
O=S(=O)(Nc1ccc(N2CCOCC2)cc1)c1cccs1	SUMO Mot1 rescue 579 | Mot1 SUMO dose inactive
Cc1nnc(SCC(=O)NCc2ccccc2Cl)[nH]c1=O	SUMO Mot1 rescue active | Mot1 SUMO dose inactive
Cc1ccc(S(=O)(=O)Nc2ccc3c(c2)C(=O)NC3=O)cc1[N+](=O)[O-]	none
COc1cccc(/C=C/C(=O)OCC(=O)Nc2ccc(Cl)cn2)c1	SUMO Mot1 rescue 759.8 | Mot1 SUMO dose inactive
COc1ccc(/C(N)=N/OC(=O)/C=C/c2ccccc2)cc1	none
CCOc1ccc(NC(=O)CC2C(=O)N(c3ccccc3)C(=S)N2Cc2ccccn2)cc1 (centres undefined)	SUMO Mot1 rescue active | Mot1 SUMO dose inactive
CN(Cc1ccccc1)C(=O)COC(=O)C1CCN(S(=O)(=O)c2cccs2)CC1	none
CCOC(=O)COc1ccc2c(c1)C(=O)CC1(CCN(C(C)=O)CC1)O2	none
CC(=O)N(C)c1ccc(N2CCOCC2)c2c1C(=O)c1ccccc1C2=O	SUMO Mot1 rescue 455.9 | Mot1 SUMO dose inactive
O=C(NCc1ccccc1Cl)c1ccc2c(c1)OCO2	SUMO Mot1 rescue 650.3 | Mot1 SUMO dose inactive
CCN1C(=O)N(C)[C@@H](c2ccccc2)C(C(=O)OC)=C1C	SUMO Mot1 rescue 948 | Mot1 SUMO dose inactive
CCOc1ccc(C(=O)c2cccs2)cc1	SUMO Mot1 rescue 387 | Mot1 SUMO dose inactive
Cn1c(-c2sc3cc(C(F)(F)F)cnc3c2-c2ccccn2)n[nH]c1=S	none
Nc1nc2ccc(C(=O)NC3CCCCC3)cc2s1	none
CC(C)NC(=O)c1ccccc1-c1ccccc1	SUMO Mot1 rescue 467.5 | Mot1 SUMO dose inactive
N#Cc1ccccc1CSc1nnc(-c2ccncc2)o1	none
Cc1ccc(Cl)c(OCC(=O)NC2CCN(Cc3ccccc3)CC2)c1	none
Cc1ccc(C(=O)NC(NC(=O)c2ccc(C)cc2)C(Cl)Cl)cc1	SUMO Mot1 rescue 378 | Mot1 SUMO dose inactive
C(=N\N1CCOCC1)/c1nc(-c2ccccc2)n2ccccc12	none
O=C(N/N=C/c1ccc(N2CCOCC2)cc1)c1ccc(NS(=O)(=O)c2cccs2)cc1	none
O=C(O)c1cccc(N2C(=O)C3C4C=CC(C4=C(c4ccccc4)c4ccccc4)C3C2=O)c1 (centres undefined)	SUMO Mot1 rescue 598.6 | Mot1 SUMO dose inactive
CCOc1ccc(Br)cc1S(=O)(=O)NCc1ccncc1	none
COc1ccc(NC(=O)c2ccccc2-c2ccccc2)cc1	none
O=C1c2ccccc2C(=O)N1CCSc1ccccc1	SUMO Mot1 rescue active, JMJD2C inh inconclusive | Mot1 SUMO dose inactive
COc1ccccc1OCCSc1nc2ccccc2n1CCC(=O)O	SUMO Mot1 rescue active | Mot1 SUMO dose inactive
COc1ccc(OCCSc2nc3ccccc3n2CCC(=O)O)cc1	none
CC(=O)c1ccc(NC(=O)c2cnsn2)cc1	none
CCOC(=O)CNC(=O)c1cccs1	none
CN(C)C(CNC(=O)c1cc(S(=O)(=O)N(C)Cc2ccccc2)ccc1Cl)c1ccco1 (centres undefined)	none
O=S(=O)(c1cc(Cl)ccc1Cl)N1CCN2CCCC2C1 (centres undefined)	none
CCC(=O)c1ccc(OCC(=O)NCc2ccccc2CN2CCCC2)cc1	none (no result: HIF activator)
Cc1ccc(N(CC(O)CN2CCCCC2)S(=O)(=O)c2ccc(C)cc2)cc1 (centres undefined)	none
Cc1ccc(NC(=O)C(=O)NCC2CCCN2S(=O)(=O)c2cccs2)cc1 (centres undefined)	SUMO Mot1 rescue 464 | Mot1 SUMO dose inactive
Cc1cc2cc(C)c3nnc(SCC(=O)NCc4ccc5c(c4)OCO5)n3c2cc1C	none
O=C(c1cn(-c2ccccc2)nc1-c1cccs1)N1CCOCC1	SUMO Mot1 rescue active | Mot1 SUMO dose inactive
CCCC(O)(c1ccc(Br)cc1)C(CN1CCOCC1)c1ccc(Cl)cc1 (centres undefined)	SUMO Mot1 rescue 555 | Mot1 SUMO dose inactive
Cc1cc2c3c(c1)C1(SCC(=O)N1c1ccc(F)cc1)C(=O)N3C(C)(C)CC2C (centres undefined)	SUMO Mot1 rescue 423.4 | Mot1 SUMO dose inactive
COc1ccc(/C=N/NC(=O)c2cccc([N+](=O)[O-])c2)cc1O	none
CCC(=O)Nc1ccc(Br)c(Cl)c1	SUMO Mot1 rescue 702.5 | Mot1 SUMO dose inactive
COc1cccc(C(=O)NCCC2=CCCCC2)c1OC	none
Cc1ccc(/C(N)=N/OC(=O)/C=C/c2ccccc2)cc1	SUMO Mot1 rescue 840 | Mot1 SUMO dose inactive
COC(=O)c1ccc(NC(=O)CCN2CCN(c3ccccc3)CC2)cc1	SUMO Mot1 rescue 519.5 | Mot1 SUMO dose inactive
CC(C)(CNC(=O)c1cccs1)CNC(=O)c1cccs1	SUMO Mot1 rescue 667 | Mot1 SUMO dose inactive
COC(=O)c1ccc(SCC(=O)N2CCC(C)CC2)c([N+](=O)[O-])c1	SUMO Mot1 rescue 836 | Mot1 SUMO dose inactive
Cc1cc(NC(=O)c2ccc3c(c2)C(=O)N(CC(C)C)C3=O)no1	none
COCCCNC(=O)c1cc(C(=O)c2c(-c3c(Cl)cccc3Cl)noc2C)c[nH]1	SUMO Mot1 rescue active | Mot1 SUMO dose inactive
COCCn1c(SCC(=O)Nc2nc3ccccc3s2)nnc1-c1ccoc1C	SUMO Mot1 rescue 600.9 | Mot1 SUMO dose inactive
CC1CCN(CCCCOc2ccc(C(C)(C)C)cc2)CC1	none
N#CC1=C(N)Nc2ncnn2C1c1ccccc1 (centres undefined)	none
CCOc1c(Cl)cc(CNCC(C)C)cc1OC	none
CN(C)CCNC(=O)c1c(O)c2c([nH]c1=O)CCCC2	SUMO Mot1 rescue 630 | Mot1 SUMO dose inactive
CC1(C)CCC(=O)N2CC[C@H]3C[C@H](OC(=O)Nc4ccc(Br)cc4)C[C@@H]1[C@H]32	SUMO Mot1 rescue 805 | Mot1 SUMO dose inactive
